A word on the inhibition: it is the change of the read-out against control, counted positive when it falls.

Calls of active or inactive are those of the source.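 Rule for the calls, unless noted: active = compounds giving at least 50% inhibition in the cell-based MKP-3 phosphatase rescue imaging test; inactive = the rest.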

The nature of test [1]: inhibitors of TNFa-induced NFkB p65 translocation, primary screen, imaging, HUVEC, MLSMR starter and 10KST1 sets (AID 438;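 active = inhibition above 20% together with a positive visual image hit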;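 note: compound added about 3h40 before a 20 min TNFalpha stimulation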;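 for inhibition: signal is the nuclear over cytoplasmic p65 intensity ratio per well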). Conditions: HUVEC TNFa-induced p65 nuclear translocation; cell count: measured here: nuclei count (cytotoxicity indicator), at 2.08 µM; inhibition: at 2 µM, stronger effect = higher value, 0% TNFa-plus-vehicle, 100% no-TNFa wells.
Test [2] in a line: endothelial E-selectin expression blockers – imaging, HUVEC, immunofluorescence, MLSMR starter and 10KST1 sets, primary screen (AID 487;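 active = visually confirmed hit in the image check and inhibition above 20%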;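 for inhibition: signal is fraction of cell area covered by stained E-selectin grains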;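 for nuclei count: 100% = median nuclei count of all wells on the same plate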). As to conditions: HUVEC TNFalpha-induced E-selectin immunofluorescence imaging, at 2 µM; inhibition: stronger effect = higher value; nuclei count: measured here: cell number, toxicity.
A short description of test [3]: Primary imaging screen for DUSP6 inhibitors that restore phospho-Erk in transfected HeLa cells, chemical complementation (AID 609).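 For inhibition: phospho-Erk level distribution per well compared with pooled transfected vehicle control wells.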 As to conditions: HeLa MKP-3 transfected, phospho-Erk imaging KS statistic, at 10 µM, cells stimulated with TPA for 15 min.
Test [4] deals with Dual specificity protein phosphatase 6 (Homo sapiens) (UniProt Q16828). The description is as above. Conditions: HeLa MKP-3 transfected, phospho-Erk imaging KS statistic; at 10 µM; stronger effect = higher value; cells stimulated with TPA for 15 min.
Dual specificity protein phosphatase 6 (Homo sapiens), sequence (Q16828 whole entry, looked up): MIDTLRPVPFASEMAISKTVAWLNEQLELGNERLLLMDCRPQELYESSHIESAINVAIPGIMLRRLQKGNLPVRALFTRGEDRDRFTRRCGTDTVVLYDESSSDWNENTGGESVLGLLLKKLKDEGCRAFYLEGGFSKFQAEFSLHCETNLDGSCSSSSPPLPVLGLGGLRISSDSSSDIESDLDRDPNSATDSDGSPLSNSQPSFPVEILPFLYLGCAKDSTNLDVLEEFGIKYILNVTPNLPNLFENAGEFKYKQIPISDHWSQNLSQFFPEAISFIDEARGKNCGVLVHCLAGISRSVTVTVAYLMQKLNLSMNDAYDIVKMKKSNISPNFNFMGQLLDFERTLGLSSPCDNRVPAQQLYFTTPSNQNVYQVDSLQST
Test [5] has as its target Voltage-gated potassium channel subunit beta-2 (Rattus norvegicus) (UniProt P62483). The test can be described thus: inhibitors of rat Kvbeta2 reductase activity – biochemical, NADPH fluorescence, primary screen (AID 622;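 active = fluorescence slope higher than the sample average by over 3 SD, cut at about -0.22 in these data, passing the limit was not always enough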;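 note: slope of raw intensity against log time taken from 70 to 1610 s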). Conditions: recombinant KvBeta, 4-cyanobenzaldehyde reduction, at 10 µM, stronger effect = higher value.
Test [6] has the same target. The test can be described thus: enhancers of rat Kvbeta2 NADPH turnover – biochemical, NADPH fluorescence, primary screen (AID 623;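 active = NADPH fluorescence slope more negative than the mean of all samples by about 3 SD, 99.7% confidence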;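 note: fluorescence intensity change per second fitted from 20 to 320 s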). Conditions: Recombinant KvBeta, NADPH fluorescence decrease slope, 10 min; at 10 µM; stronger effect = lower value.
The target of test [7] is Muscarinic acetylcholine receptor M4 (Homo sapiens) (UniProt P08173). The test can be described thus: M4-linked GIRK flux change, two-sided – cell-based, HEK293 M4/GIRK, thallium flux, BTC-AM, M4 allosteric agonist project, primary screen (AID 625;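 active = fluorescence slope after compound addition differing from the mean of all tested samples at 99.7% confidence, mostly higher but some lower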;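 note: thallium influx through GIRK channels coupled to M4 in HEK293 cells with BTC-AM dye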). As to conditions: at 10 µM, actives lie on both sides. The procedure, abridged: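 assay system = HEK293 cells with M4 receptor and GIRK channels | medium = pH 7.3 thallium assay buffer | doses = 10 µM final, single point | timing = cells overnight at 37 °C, BTC-AM loading 1 h, reads 2 min total | signal = BTC-AM fluorescence, 1 Hz kinetic reads | read-out = post-addition slope, 15–24 s, of baseline-normalized fluorescence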
Muscarinic acetylcholine receptor M4 (Homo sapiens), sequence (P08173 whole entry, looked up): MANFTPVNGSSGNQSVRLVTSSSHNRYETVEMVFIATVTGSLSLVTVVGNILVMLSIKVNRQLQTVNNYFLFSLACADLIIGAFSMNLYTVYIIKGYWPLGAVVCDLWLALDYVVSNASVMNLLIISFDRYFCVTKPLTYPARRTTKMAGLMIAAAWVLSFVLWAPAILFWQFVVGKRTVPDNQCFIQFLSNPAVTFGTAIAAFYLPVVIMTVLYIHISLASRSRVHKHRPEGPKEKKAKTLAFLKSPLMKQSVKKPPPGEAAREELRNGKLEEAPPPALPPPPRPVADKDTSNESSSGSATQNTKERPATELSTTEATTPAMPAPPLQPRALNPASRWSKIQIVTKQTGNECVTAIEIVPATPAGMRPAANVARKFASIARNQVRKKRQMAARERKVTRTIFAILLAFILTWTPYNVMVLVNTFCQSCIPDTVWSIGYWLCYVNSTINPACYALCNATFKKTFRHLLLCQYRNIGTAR

Test [8] can be described thus: inhibitors of larval lipid processing in zebrafish, primary screen, whole organism, PED6 fluorescence, gall bladder and intestine (AID 686;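 active = a full or partial loss of lipid-probe fluorescence in the fish gall bladder, intestine or both, judged by eye; inactive = no fluorescence loss, or compound toxic to the fish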;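 note: larvae 5 to 7 days old with five fish per well; signal comes from phospholipase A2 cleavage of quenched PED6 carried via bile; overnight exposure to compound and PED6 before scoring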). Conditions: Zebrafish larvae PED6 lipid processing, fluorescence scoring; screened at 20 µM (by protocol). The procedure, abridged:
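Also added: quenched phospholipase substrate PED6, 100 nM final, ingested by larvae; System: zebrafish larvae, 5-7 d; Quantity: 5 larvae per well; Compound: 20 µM single dose; Schedule: overnight compound and PED6 incubation; Read-out: visual per-well fluorescence inhibition score; Measured by: By-eye fluorescence microscopy; Medium: E3.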

Test [9] is described as follows: loss of swimming-algae plug formation – whole organism, Chlamydomonas reinhardtii, WT vs cilia-less mutant, absorbance, 96-well, primary screen (AID 463189;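 active = inhibition at or above 50% relative to wild type and mutant plate controls; inactive = inhibition below 50%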;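 note: 0% = wild type cc124 cells in DMSO and 100% = ciliumless bld1 mutant cells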). As to conditions: Chlamydomonas reinhardtii gravitaxis, OD600 absorbance, 2 days; at 10 µM; stronger effect = higher value.
The mark [10] stands for this setting: measured here: cell density z-score.
Where [11] appears, read: measured here: nuclear c-Myc green intensity z-score.
Where [12] appears, read: measured here: nuclear pErk red intensity z-score, stronger effect = higher value.

Voltage-gated potassium channel subunit beta-2 (Rattus norvegicus), sequence (P62483 whole entry, looked up): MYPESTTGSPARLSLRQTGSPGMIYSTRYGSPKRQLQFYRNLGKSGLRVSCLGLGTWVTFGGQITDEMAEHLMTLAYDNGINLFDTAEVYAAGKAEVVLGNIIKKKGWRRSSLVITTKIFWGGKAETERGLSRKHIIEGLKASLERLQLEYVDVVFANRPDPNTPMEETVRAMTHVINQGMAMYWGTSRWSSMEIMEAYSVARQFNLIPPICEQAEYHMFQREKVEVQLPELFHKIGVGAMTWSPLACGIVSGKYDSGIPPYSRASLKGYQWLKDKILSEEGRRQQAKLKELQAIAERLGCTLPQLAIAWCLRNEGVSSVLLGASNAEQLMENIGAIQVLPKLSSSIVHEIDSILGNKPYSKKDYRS

Consider `Cc1nnc(N2CCCCC2)c2ccccc12`, for which the cell count in test [1] was found to be 511. Besides, the inhibition was -5.6% (inactive) in [1], 59.4% (inactive) in test [2], 18.4% (inactive) in test [4] and 47.9% (inactive) in test [9]. In addition, in [2], the nuclei count turned out to be 87%. Further, the z-score in [3] (setting [10]) was -2.8; in test [3] (setting [11]), 0.768; in test [3] (setting [12]) it was 0.176. The results for the fluorescence slope in test [5] and in [7] were -0.507 (inactive) and 0.0054 (inactive), respectively. The NADPH fluorescence slope in test [6] was -9.4e-06 (inactive). Moreover, the call in [8] was inactive.
For `O=C(O)c1ccc(C2CCCCC2)cn1`, in test [1], the cell count worked out at 532. The inhibition was 0.5% (inactive) in [1], -129% (inactive) in test [2], 3.97% (inactive) in test [4] and -1.91% (inactive) in test [9]. In test [2], this compound yielded a nuclei count of 197%. For the same compound, the z-score in [3] (setting [10]) is -1.16; in [3] (setting [11]), 0.871; in test [3] (setting [12]) it was -1.14. The values for the fluorescence slope in test [5] and in test [7] were -0.444 (inactive) and 0.00555 (inactive), respectively. Further, the NADPH fluorescence slope in [6] is -4.4e-05 (inactive). Besides, the compound was classed as inactive in [8].
`CCOc1cccc(NC(=O)C2CC(=O)NC(=Nc3ccccc3)S2)c1` (stereo unspecified): the cell count in test [1] is 590. Besides, the inhibition in [1] was -4.7% (inactive); in [2] it was -27.3% (inactive); in test [4], -11.4% (inactive); in [9], 8.03% (inactive). Also, the nuclei count in test [2] was found to be 117%. The z-score in test [3] (setting [10]) was -0.0327; in test [3] (setting [11]), -1.3; in test [3] (setting [12]), -0.145. For the same compound, the fluorescence slope is -0.456 (inactive) in [5] and 0.00448 (inactive) in test [7]. Further, the NADPH fluorescence slope in test [6] is -1.8e-05 (inactive). Also, the result in test [8] was inactive.
Consider `O=C(NCCN1CCOCC1)c1ccc(=O)oc1`, for which the cell count in test [1] came to 515. The inhibition is -7.5% (inactive) in test [1], 70.5% (active) in test [2], 4.37% (inactive) in test [4] and -15.9% (inactive) in test [9]. In addition, the nuclei count in test [2] was determined as 102%. Moreover, the z-score in test [3] (setting [10]) was 0.12; in test [3] (setting [11]), 1.12; in test [3] (setting [12]), 0.0878. Besides, the values for the fluorescence slope in test [5] and in test [7] were -0.481 (inactive) and 0.0085 (inactive), respectively. For the same compound, in test [6], the NADPH fluorescence slope is -8.3e-05 (inactive). In addition, in [8], the compound was called inactive.
For the compound `COc1ccc(CN(C)CCc2ccccn2)c(OC)c1OC`, in [1], the cell count is 494. Moreover, the inhibition in [1] was -4.5% (inactive); in test [2], -90.8% (inactive); in test [4], -3.95% (inactive); in [9] it was 18.3% (inactive). The compound further yielded a nuclei count in test [2] of 151%. Further, the z-score was -1.25 in test [3] (setting [10]), -0.772 in test [3] (setting [11]) and 0.512 in [3] (setting [12]). For the same compound, the fluorescence slope in [5] is -0.419 (inactive); in [7], 0.00521 (inactive). Moreover, the NADPH fluorescence slope in [6] was -3.4e-05 (inactive). In addition, the result in test [8] was inactive.
Consider `Cc1c(O)c(CN2CCCC2)cc2c1oc(=O)c1ccccc12`, for which, in [1], the cell count turned out to be 602. The inhibition in [1] was 3.3% (inactive); in [2], 92.9% (active); in test [4], -8.95% (inactive); in test [9], 17.4% (inactive). In test [2], this compound gave a nuclei count of 77.2%. Besides, the figures for the z-score in test [3] (setting [10]), in test [3] (setting [11]) and in [3] (setting [12]) were 0.99, 0.189 and -0.00827, respectively. For the same compound, the fluorescence slope in test [5] was -0.44 (inactive); in test [7] it was 0.00331 (inactive). Besides, the NADPH fluorescence slope in [6] was -2.9e-05 (inactive). Also, the call in test [8] was inactive.
Take `CCOC(=O)c1cnn2c1[nH]c(=O)c1ccccc12`: the cell count in test [1] is 560. Besides, the inhibition in [1] is -6.1% (inactive); in test [2], -143% (inactive); in test [4] it was 17.8% (inactive); in test [9], 24.1% (inactive). This compound also yielded a nuclei count in [2] of 165%. For the same compound, the z-score in test [3] (setting [10]) is 0.0185; in test [3] (setting [11]), 1.83; in test [3] (setting [12]), -0.274. The fluorescence slope in test [5] is -0.378 (inactive); in test [7], 0.0106 (active). For the same compound, in test [6], the NADPH fluorescence slope was -4.5e-05 (inactive). Besides, the call in [8] was inactive.

These data come from PubChem BioAssay.
